Data published in ChEMBL document CHEMBL3259769, “Symmetric adamantyl-diureas as soluble epoxide hydrolase inhibitors” (Bioorg Med Chem Lett, 2014).
Values after ≈ are worked out from the molar mass of the structure shown.

What was measured:
[1] = molecular target: T1, Bifunctional epoxide hydrolase 2 (Homo sapiens, UniProt P34913); test: Inhibition of recombinant human soluble epoxide hydrolase using CMNPC as substrate preincubated for 5 mins followed by substrate addition measured at 5 mins post substrate addition by fluorescence assay in presence of 0.1 mg/mL BSA
T1 sequence (P34913 whole entry): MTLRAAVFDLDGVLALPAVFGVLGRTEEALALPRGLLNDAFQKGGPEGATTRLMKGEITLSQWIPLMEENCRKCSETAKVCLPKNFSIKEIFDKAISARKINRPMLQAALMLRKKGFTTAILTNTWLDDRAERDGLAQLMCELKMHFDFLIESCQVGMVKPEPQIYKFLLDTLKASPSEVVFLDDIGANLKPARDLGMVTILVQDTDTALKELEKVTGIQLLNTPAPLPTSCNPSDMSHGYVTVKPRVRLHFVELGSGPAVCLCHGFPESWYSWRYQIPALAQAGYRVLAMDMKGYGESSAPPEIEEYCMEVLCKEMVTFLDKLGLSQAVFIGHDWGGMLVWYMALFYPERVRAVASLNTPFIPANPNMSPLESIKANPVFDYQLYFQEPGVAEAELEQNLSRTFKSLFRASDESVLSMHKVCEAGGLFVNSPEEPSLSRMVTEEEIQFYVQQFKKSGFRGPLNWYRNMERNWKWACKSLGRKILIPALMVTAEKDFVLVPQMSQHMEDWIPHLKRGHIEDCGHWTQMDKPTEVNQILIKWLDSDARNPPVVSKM

[2] = Metabolic stability in human liver microsomes assessed as compound remaining at 1 uM preincubated for 5 mins followed by NADPH addition measured after 30 mins by LC/MS/MS analysis; type: ADME; conditions: read-out: Stability
Summary of the method: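 Human liver microsomes (1 mg/mL final) in 0.1 M potassium phosphate, pH 7.4, 3 mM MgCl2, 1 mM EDTA, were preincubated with inhibitor 5 min at 37 °C. Reaction was started with NADPH generating system and run 30 min at 37 °C. Quenched with one volume methanol containing 200 nM CUDA surrogate. LC/MS/MS; % remaining; triplicate average.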

[3] = Metabolic stability in human liver microsomes assessed as compound remaining at 1 uM after 30 mins by LC/MS/MS analysis in absence of NADPH; type: ADME; conditions: read-out: Stability
Summary of the method: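 Inhibitor added to human liver microsomes (1 mg/mL final) in 0.1 M potassium phosphate, pH 7.4, with 3 mM MgCl2 and 1 mM EDTA. After 5 min at 37 °C, buffer was added in place of NADPH generating system, then 30 min at 37 °C. Stopped with one volume methanol containing 200 nM CUDA surrogate. LC/MS/MS; % remaining; triplicate average.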

[4] = Solubility of the compound in sodium phosphate buffer at pH 7.4 after 24 hrs by LC/MS/MS analysis; type: physicochemical
Summary of the method: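 Compound suspended in 0.1 M sodium phosphate buffer, pH 7.4, containing 1% DMSO, held 24 h at 30 °C, then 1 h at rt. Centrifuged 10,000 rpm for 10 min; supernatant diluted 5-fold in methanol, 15 min at rt to precipitate salt, then re-centrifuged. Supernatant stored at -20 °C until LC/MS-MS quantitation.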

[5] = molecular target: T1, Bifunctional epoxide hydrolase 2; test: Inhibition of recombinant human soluble epoxide hydrolase using CMNPC as substrate preincubated for 5 mins followed by substrate addition measured at 5 mins post substrate addition by fluorescence assay in presence of 1 mg/mL BSA
[6] = molecular target: T2, Bifunctional epoxide hydrolase 2 (Homo sapiens) (UniProt P34913)
T2 sequence (whole entry): T1 sequence (P34913 whole entry)

[7] = molecular target: T1, Bifunctional epoxide hydrolase 2; test: Displacement of ACPU from recombinant human soluble epoxide hydrolase after 1.5 hrs by FRET assay
Summary of the method: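 Human sEH was preincubated with an equimolar amount of the fluorescent reporter ACPU for 2 h at rt. The complex (20 nM) was used in 100 mM sodium phosphate with 0.1% gelatin, pH 7.4, on gelatin-precoated plates. Inhibitor was added as 12 two-fold dilutions, with DMSO as control, and incubated 1.5 h. Fluorescence (ex 280/em 450 nm) was normalised to baseline and fitted to a three-state equilibrium model to give Ki.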

Row | Structure (SMILES) | IC50 [1] [nM] | remaining at 0.5 h, 1 µM [2] [%] | remaining at 0.5 h, 1 µM [3] [%] | solubility at 24 h [4] [µM] | IC50 [5] [nM] | T1/2 [6] [min] | Ki [7] [nM]
1 | CCC(CNC(=O)NCCCCCCCCNC(=O)NCC(CC)C12CC3CC(CC(C3)C1)C2)C12CC3CC(CC(C3)C1)C2 (configuration not stated) | 1440 |  |  |  |  |  | 
2 | O=C(NC1CCCCC1)NC1CCCCC1 [1,3-DICYCLOHEXYLUREA] |  | 22 | 100 | 5 (≈ 1.12 µg/mL) |  |  | 
3 | O=C(NCC12CC3CC(CC(C3)C1)C2)Nc1ccc(NC(=O)NCC23CC4CC(CC(C4)C2)C3)cc1 | 780 |  |  |  |  |  | 
4 | O=C(NCC1CCN(C(=O)NCC23CC4CC(CC(C4)C2)C3)CC1)NCC12CC3CC(CC(C3)C1)C2 | 39.7 |  |  |  |  |  | 
5 | O=C(NCCNC(=O)NCC12CC3CC(CC(C3)C1)C2)NCC12CC3CC(CC(C3)C1)C2 | 179 |  |  |  |  |  | 
6 | O=C(NCCCCCCCCNC(=O)NC12CC3CC(CC(C3)C1)C2)NC12CC3CC(CC(C3)C1)C2 | 997 |  |  |  |  |  | 
7 | O=C(NCCCCCCNC(=O)NCC12CC3CC(CC(C3)C1)C2)NCC12CC3CC(CC(C3)C1)C2 |  | 3 | 102 | 50 (≈ 24.9 µg/mL) | 0.7 | 10 | 3.4
8 | CC(NC(=O)Nc1ccc(NC(=O)NC(C)C23CC4CC(CC(C4)C2)C3)cc1)C12CC3CC(CC(C3)C1)C2 (configuration not stated) | 161 |  |  |  |  |  | 

The remaining compounds from weak to strong by IC50 [1], led by results:

Row | IC50 [1] [nM] | remaining at 0.5 h, 1 µM [2] [%] | remaining at 0.5 h, 1 µM [3] [%] | solubility at 24 h [4] [µM] | IC50 [5] [nM] | T1/2 [6] [min] | Ki [7] [nM] | Structure (SMILES)
9 | 26.3 |  |  |  |  |  |  | O=C(NCCCCNC(=O)NCC12CC3CC(CC(C3)C1)C2)NCC12CC3CC(CC(C3)C1)C2
10 | 19.5 |  |  |  |  |  |  | O=C(Nc1ccc(NC(=O)NC23CC4CC(CC(C4)C2)C3)cc1)NC12CC3CC(CC(C3)C1)C2
11 | 10.4 |  |  |  |  |  |  | O=C(NCCCCNC(=O)NC1C2CC3CC(C2)CC1C3)NC1C2CC3CC(C2)CC1C3 (configuration not stated)
12 | 7.3 |  |  |  |  |  |  | O=C(NCCCCCCCCNC(=O)NCC12CC3CC(CC(C3)C1)C2)NCC12CC3CC(CC(C3)C1)C2
13 | 7.2 |  |  |  |  |  |  | O=C(NCCCCNC(=O)NC12CC3CC(CC(C3)C1)C2)NC12CC3CC(CC(C3)C1)C2
14 | 2.6 | 36 | 100 | 5 (≈ 2.49 µg/mL) | 4.1 | 2.5 | 2.4 | O=C(NCCCCCCCCNC(=O)NC1C2CC3CC(C2)CC1C3)NC1C2CC3CC(C2)CC1C3 (configuration not stated)
15 | 2.3 |  |  |  |  |  |  | CCC(CNC(=O)NCCCCNC(=O)NCC(CC)C12CC3CC(CC(C3)C1)C2)C12CC3CC(CC(C3)C1)C2 (configuration not stated)
16 | 1.2 | 24 | 92 | 10 (≈ 4.99 µg/mL) | 2.5 | 8 | 2.7 | CC(NC(=O)NCCCCNC(=O)NC(C)C12CC3CC(CC(C3)C1)C2)C12CC3CC(CC(C3)C1)C2 (configuration not stated)
17 | 1.2 | 19 | 93 | 5 (≈ 1.64 µg/mL) | 1.3 |  |  | O=C(NC12CC3CC(CC(C3)C1)C2)NC12CC3CC(CC(C3)C1)C2
18 | 0.5 | 11 | 100 | 10 (≈ 5.55 µg/mL) | 0.8 | 11 | 3.1 | CC(NC(=O)NCCCCCCCCNC(=O)NC(C)C12CC3CC(CC(C3)C1)C2)C12CC3CC(CC(C3)C1)C2 (configuration not stated)
